From ChEMBL document CHEMBL1137781, “Synthesis and preclinical evaluation of novel PET probes for P-glycoprotein function and expression” (J Med Chem, 2009)

How the values were obtained:
[1] = Biodistribution in 50 mg/kg cyclosporin A pretreated Wistar rat medulla at 49+/-11 MBq, iv after 80 mins; type: ADME, organism-based, Medulla of organ; design: dose 50 mg/kg, route intravenous; settings: in vivo
[2] = Biodistribution in Wistar rat fat at 38+/-8 MBq, iv after 80 mins; type: ADME, organism-based, Adipose tissue; settings: in vivo
Procedure, shortened: (§1)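 Male Wistar rats (12 h light/dark, chow ad libitum) were fitted with a femoral arterial cannula under isoflurane. They were pretreated via tail vein with saline, cyclosporin A (50 mg/kg), or nonradioactive tracer compound (15 mg/kg; 10 mg/mL in saline with 35% ethanol). The 11C tracer was then given via penile vein, followed by 76 min microPET. Animals were then terminated; excised tissues were weighed and gamma-counted with decay correction. Values are SUVs (tissue MBq/g × body weight g / injected MBq).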

[3] = Biodistribution in 50 mg/kg cyclosporin A pretreated Wistar rat red blood cells at 49+/-11 MBq, iv after 80 mins; type: ADME, organism-based, Erythrocyte; design: dose 50 mg/kg, route intravenous; settings: in vivo
Liver [4] = test: Biodistribution in 50 mg/kg cyclosporin A pretreated Wistar rat liver at 49+/-11 MBq, iv after 80 mins; type: ADME, organism-based; design: dose 50 mg/kg, route intravenous; settings: in vivo
[5] = Biodistribution in Wistar rat parietal/temporal/occipital cortex at 38+/-8 MBq, iv after 80 mins; type: ADME, organism-based; settings: in vivo; procedure, shortened: as §1
[6] = Biodistribution in 50 mg/kg cyclosporin A pretreated Wistar rat bulbus olfactorius at 49+/-11 MBq, iv after 80 mins; type: ADME, organism-based, Olfactory bulb; design: dose 50 mg/kg, route intravenous; settings: in vivo
Procedure, shortened: (§2)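 Male Wistar rats pretreated via tail vein with saline or cyclosporin A (50 mg/kg, commercial solution), then given the [11C] tracer via penile vein. After microPET scanning the anesthetized rats were killed. Tissues were excised and weighed, and blood was centrifuged into plasma and cells. γ counting with decay correction. Results as SUV (tissue MBq/g × body weight/injected dose).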

Bone [7] = test: Biodistribution in Wistar rat bone at 38+/-8 MBq, iv after 80 mins; type: ADME, organism-based, Bone element; settings: in vivo
Cerebellum [8] = test: Biodistribution in 50 mg/kg cyclosporin A pretreated Wistar rat cerebellum at 49+/-11 MBq, iv after 80 mins; type: ADME, organism-based; design: dose 50 mg/kg, route intravenous; settings: in vivo; procedure, shortened: as §2
[9] = Biodistribution in Wistar rat red blood cells at 38+/-8 MBq, iv after 80 mins; type: ADME, organism-based, Erythrocyte; settings: in vivo
[10] = Biodistribution in Wistar rat frontal cortex at 38+/-8 MBq, iv after 80 mins; type: ADME, organism-based; settings: in vivo; procedure, shortened: as §1
Spleen = test: Biodistribution in Wistar rat spleen at 38+/-8 MBq, iv after 80 mins; type: ADME, organism-based; settings: in vivo
[11] = Biodistribution in Wistar rat entorhinal cortex at 38+/-8 MBq, iv after 80 mins; type: ADME, organism-based; settings: in vivo; procedure, shortened: as §1
Colon [12] = test: Biodistribution in 50 mg/kg cyclosporin A pretreated Wistar rat colon at 49+/-11 MBq, iv after 80 mins; type: ADME, organism-based; design: dose 50 mg/kg, route intravenous; settings: in vivo; procedure, shortened: as §2
Heart [13] = test: Biodistribution in Wistar rat heart at 38+/-8 MBq, iv after 80 mins; type: ADME, organism-based; settings: in vivo; procedure, shortened: as §1
Liver [14] = test: Biodistribution in Wistar rat liver at 38+/-8 MBq, iv after 80 mins; type: ADME, organism-based; settings: in vivo; procedure, shortened: as §1
[15] = Biodistribution in 50 mg/kg cyclosporin A pretreated Wistar rat amygdala at 49+/-11 MBq, iv after 80 mins; type: ADME, organism-based; design: dose 50 mg/kg, route intravenous; settings: in vivo
Procedure, shortened: (§3)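 Male Wistar rats pretreated with saline or cyclosporin A (50 mg/kg) via tail vein, then given the [11C] tracer via penile vein. Tissues excised after scanning and weighed. γ counting with decay correction. Results as SUV normalized to body weight and injected dose.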

Muscle tissue [16] = test: Biodistribution in Wistar rat muscle at 38+/-8 MBq, iv after 80 mins; type: ADME, organism-based; settings: in vivo; procedure, shortened: as §1
[17] = Biodistribution in Wistar rat amygdala at 38+/-8 MBq, iv after 80 mins; type: ADME, organism-based; settings: in vivo
Hippocampus [18] = test: Biodistribution in 50 mg/kg cyclosporin A pretreated Wistar rat hippocampus at 49+/-11 MBq, iv after 80 mins; type: ADME, organism-based; design: dose 50 mg/kg, route intravenous; settings: in vivo
Ileum [19] = test: Biodistribution in 50 mg/kg cyclosporin A pretreated Wistar rat ileum at 49+/-11 MBq, iv after 80 mins; type: ADME, organism-based; design: dose 50 mg/kg, route intravenous; settings: in vivo
Plasma [20] = test: Biodistribution in Wistar rat plasma at 38+/-8 MBq, iv after 60 mins; type: ADME, organism-based; settings: in vivo, 1 h
Striatum [21] = test: Biodistribution in Wistar rat striatum at 38+/-8 MBq, iv after 80 mins; type: ADME, organism-based; settings: in vivo
Lung = test: Biodistribution in 50 mg/kg cyclosporin A pretreated Wistar rat lung at 49+/-11 MBq, iv after 80 mins; type: ADME, organism-based; design: dose 50 mg/kg, route intravenous; settings: in vivo
Rattus norvegicus [22] = test: AUC in Wistar rat at 38+/-8 MBq, iv; type: ADME, organism-based, Plasma; settings: in vivo
Procedure, shortened: (§4)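 Male Wistar rats with a femoral arterial cannula placed under isoflurane. Saline or cyclosporin A (50 mg/kg, commercial solution) given via tail vein, then the [11C] tracer via penile vein. Dynamic microPET over the brain for 76 min, with 14 arterial samples to 60 min. Plasma counted in a γ counter. AUC of whole-brain or plasma SUV over 0-60 min.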

Muscle tissue [23] = test: Biodistribution in 50 mg/kg cyclosporin A pretreated Wistar rat muscle at 49+/-11 MBq, iv after 80 mins; type: ADME, organism-based; design: dose 50 mg/kg, route intravenous; settings: in vivo
[24] = Biodistribution in Wistar rat cingulate cortex at 38+/-8 MBq, iv after 80 mins; type: ADME, organism-based; settings: in vivo; procedure, shortened: as §1
Colon [25] = test: Biodistribution in Wistar rat colon at 38+/-8 MBq, iv after 80 mins; type: ADME, organism-based; settings: in vivo; procedure, shortened: as §1
Pons [26] = test: Biodistribution in 50 mg/kg cyclosporin A pretreated Wistar rat pons at 49+/-11 MBq, iv after 80 mins; type: ADME, organism-based; design: dose 50 mg/kg, route intravenous; settings: in vivo
Duodenum [27] = test: Biodistribution in Wistar rat duodenum at 38+/-8 MBq, iv after 80 mins; type: ADME, organism-based; settings: in vivo; procedure, shortened: as §1
[28] = Biodistribution in Wistar rat bulbus olfactorius at 38+/-8 MBq, iv after 80 mins; type: ADME, organism-based, Olfactory bulb; settings: in vivo
Ileum [29] = test: Biodistribution in Wistar rat ileum at 38+/-8 MBq, iv after 80 mins; type: ADME, organism-based; settings: in vivo; procedure, shortened: as §1
[30] = Biodistribution in 50 mg/kg cyclosporin A pretreated Wistar rat parietal/temporal/occipital cortex at 49+/-11 MBq, iv after 80 mins; type: ADME, organism-based; design: dose 50 mg/kg, route intravenous; settings: in vivo
Cerebellum [31] = test: Biodistribution in Wistar rat cerebellum at 38+/-8 MBq, iv after 80 mins; type: ADME, organism-based; settings: in vivo
[32] = Biodistribution in 50 mg/kg cyclosporin A pretreated Wistar rat fat at 49+/-11 MBq, iv after 80 mins; type: ADME, organism-based, Adipose tissue; design: dose 50 mg/kg, route intravenous; settings: in vivo; procedure, shortened: as §2
[33] = Biodistribution in Wistar rat medulla at 38+/-8 MBq, iv after 80 mins; type: ADME, organism-based, Medulla of organ; settings: in vivo; procedure, shortened: as §1
Heart [34] = test: Biodistribution in 50 mg/kg cyclosporin A pretreated Wistar rat heart at 49+/-11 MBq, iv after 80 mins; type: ADME, organism-based; design: dose 50 mg/kg, route intravenous; settings: in vivo
[35] = Biodistribution in 50 mg/kg cyclosporin A pretreated Wistar rat entorhinal cortex at 49+/-11 MBq, iv after 80 mins; type: ADME, organism-based; design: dose 50 mg/kg, route intravenous; settings: in vivo; procedure, shortened: as §2
[36] = Biodistribution in 50 mg/kg cyclosporin A pretreated Wistar rat trachea at 49+/-11 MBq, iv after 80 mins; type: ADME, organism-based; design: dose 50 mg/kg, route intravenous; settings: in vivo
Striatum [37] = test: Biodistribution in 50 mg/kg cyclosporin A pretreated Wistar rat striatum at 49+/-11 MBq, iv after 80 mins; type: ADME, organism-based; design: dose 50 mg/kg, route intravenous; settings: in vivo
Pancreas = test: Biodistribution in Wistar rat pancreas at 38+/-8 MBq, iv after 80 mins; type: ADME, organism-based; settings: in vivo; procedure, shortened: as §1
Plasma [38] = test: Biodistribution in Wistar rat plasma at 38+/-8 MBq, iv after 80 mins; type: ADME, organism-based; settings: in vivo
Procedure, shortened: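 Male Wistar rats under isoflurane were given tracer via the penile vein after tail-vein pretreatment with saline or drug. At the end of a 76 min microPET scan the anesthetized animals were terminated. Blood was collected and centrifuged 5 min at 1000g for plasma. Plasma was weighed, γ-counted with decay correction and expressed as SUV (tissue MBq/g × body weight/injected dose).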

Duodenum [39] = test: Biodistribution in 50 mg/kg cyclosporin A pretreated Wistar rat duodenum at 49+/-11 MBq, iv after 80 mins; type: ADME, organism-based; design: dose 50 mg/kg, route intravenous; settings: in vivo; procedure, shortened: as §2
Hippocampus [40] = test: Biodistribution in Wistar rat hippocampus at 38+/-8 MBq, iv after 80 mins; type: ADME, organism-based; settings: in vivo; procedure, shortened: as §1
Pons [41] = test: Biodistribution in Wistar rat pons at 38+/-8 MBq, iv after 80 mins; type: ADME, organism-based; settings: in vivo
Plasma [42] = test: Biodistribution in 50 mg/kg cyclosporin A pretreated Wistar rat plasma at 49+/-11 MBq, iv after 80 mins; type: ADME, organism-based; design: dose 50 mg/kg, route intravenous; settings: in vivo
[43] = Biodistribution in Wistar rat trachea at 38+/-8 MBq, iv after 80 mins; type: ADME, organism-based; settings: in vivo
Rattus norvegicus [44] = test: AUC in 50 mg/kg cyclosporin A pretreated Wistar rat at 49+/-11 MBq, iv; type: ADME, organism-based, Plasma; design: dose 50 mg/kg, route intravenous; settings: in vivo; procedure, shortened: as §4
[45] = Biodistribution in 50 mg/kg cyclosporin A pretreated Wistar rat cingulate cortex at 49+/-11 MBq, iv after 80 mins; type: ADME, organism-based; design: dose 50 mg/kg, route intravenous; settings: in vivo; procedure, shortened: as §2
Kidney [46] = test: Biodistribution in Wistar rat kidney at 38+/-8 MBq, iv after 80 mins; type: ADME, organism-based; settings: in vivo; procedure, shortened: as §1
Bone [47] = test: Biodistribution in 50 mg/kg cyclosporin A pretreated Wistar rat bone at 49+/-11 MBq, iv after 80 mins; type: ADME, organism-based, Bone element; design: dose 50 mg/kg, route intravenous; settings: in vivo; procedure, shortened: as §3
[48] = Biodistribution in 50 mg/kg cyclosporin A pretreated Wistar rat frontal cortex at 49+/-11 MBq, iv after 80 mins; type: ADME, organism-based; design: dose 50 mg/kg, route intravenous; settings: in vivo
Kidney [49] = test: Biodistribution in 50 mg/kg cyclosporin A pretreated Wistar rat kidney at 49+/-11 MBq, iv after 80 mins; type: ADME, organism-based; design: dose 50 mg/kg, route intravenous; settings: in vivo

SUV [1]: 0.67
SUV [2]: 0.38
SUV [3]: 0.07
SUV (Liver [4]): 1.84
SUV [5]: 0.036
SUV [6]: 0.57
SUV (Bone [7]): 0.25
SUV (Cerebellum [8]): 0.6
SUV [9]: 0.06
SUV [10]: 0.031
SUV (Spleen): 0.93
SUV [11]: 0.027
SUV (Colon [12]): 0.4
SUV (Heart [13]): 0.24
SUV (Liver [14]): 1.23
SUV [15]: 0.62
SUV (Muscle tissue [16]): 0.29
SUV [17]: 0.034
SUV (Hippocampus [18]): 0.54
SUV (Ileum [19]): 0.56
SUV (Plasma [20]): 0.18
SUV (Striatum [21]): 0.038
SUV (Lung): 1.95
AUC (Rattus norvegicus [22]): 100%
SUV (Muscle tissue [23]): 0.37
SUV [24]: 0.027
SUV (Colon [25]): 0.32
SUV (Pons [26]): 0.68
SUV (Duodenum [27]): 0.78
SUV [28]: 0.038
SUV (Ileum [29]): 0.49
SUV [30]: 0.64
SUV (Cerebellum [31]): 0.052
SUV [32]: 0.5
SUV [33]: 0.044
SUV (Heart [34]): 0.3
SUV [35]: 0.59
SUV [36]: 0.46
SUV (Striatum [37]): 0.55
SUV (Pancreas): 0.82
SUV (Plasma [38]): 0.13
SUV (Duodenum [39]): 0.63
SUV (Hippocampus [40]): 0.036
SUV (Pons [41]): 0.034
SUV (Plasma [42]): 0.17
SUV [43]: 0.35
AUC (Rattus norvegicus [44]): 110%
SUV [45]: 0.5
SUV (Kidney [46]): 0.61
SUV (Bone [47]): 0.38
SUV [48]: 0.52
SUV (Kidney [49]): 1.07
SMILES: COc1ccc(CCN([11CH3])CCCC(C#N)(c2ccc(OC)c(OC)c2)C(C)C)cc1OC (configuration not stated)
